ChEMBL document CHEMBL1811823, “Quinazolinone linked pyrrolo[2,1-c][1,4]benzodiazepine (PBD) conjugates: Design, synthesis and biological evaluation as potential anticancer agents” (2010)
Calls of active or inactive are those of the source. The rule behind the calls is not given here.

Legend:
HOP-92 = test: Growth inhibition of human HOP92 cells by NCI anti-cancer screening method; format: functional
A549 = test: Growth inhibition of human A549 cells by NCI anti-cancer screening method; format: functional
SR = test: Growth inhibition of human SR cells by NCI anti-cancer screening method; format: functional
NCI [1] = test: Growth inhibition of human […] cells by NCI anti-cancer screening method; format: functional
K562 = test: Growth inhibition of human K562 cells by NCI anti-cancer screening method; format: functional
HL-60 = test: Growth inhibition of human HL-60(TB) cells by NCI anti-cancer screening method; format: functional
Outline: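 Cells grown in RPMI 1640 with 10% FBS and 2 mM L-glutamine were plated at a density set by doubling time. They were held 24 h at 37 °C in 5% CO2 before drug was added, then exposed continuously for 48 h. Cells were fixed with cold TCA (10% final) for 60 min at 4 °C and stained with 0.4% SRB. Bound dye was eluted in 10 mM Tris base and read at 540 nm. Percent growth was taken versus control wells.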

NCI-H322M = test: Growth inhibition of human NCI-H322M cells by NCI anti-cancer screening method; format: functional
NCI-H522 = test: Growth inhibition of human NCI-H522 cells by NCI anti-cancer screening method; format: functional
HCC 2998 = test: Growth inhibition of human HCC2998 cells by NCI anti-cancer screening method; format: functional
HCT-116 = test: Growth inhibition of human HCT116 cells by NCI anti-cancer screening method; format: functional
HCT-15 = test: Growth inhibition of human HCT15 cells by NCI anti-cancer screening method; format: functional
KM12 = test: Growth inhibition of human KM12 cells by NCI anti-cancer screening method; format: functional
SF-268 = test: Growth inhibition of human SF268 cells by NCI anti-cancer screening method; format: functional
SF-539 = test: Growth inhibition of human SF539 cells by NCI anti-cancer screening method; format: functional
SNB-75 = test: Growth inhibition of human SNB75 cells by NCI anti-cancer screening method; format: functional
U-251 = test: Growth inhibition of human U251 cells by NCI anti-cancer screening method; format: functional
LOX IMVI = test: Growth inhibition of human LOXIMVI cells by NCI anti-cancer screening method; format: functional
IGROV-1 = test: Growth inhibition of human IGROV1 cells by NCI anti-cancer screening method; format: functional
OVCAR-3 = test: Growth inhibition of human OVCAR3 cells by NCI anti-cancer screening method; format: functional
OVCAR-4 = test: Growth inhibition of human OVCAR4 cells by NCI anti-cancer screening method; format: functional
OVCAR-5 = test: Growth inhibition of human OVCAR5 cells by NCI anti-cancer screening method; format: functional
SK-OV-3 = test: Growth inhibition of human SKOV3 cells by NCI anti-cancer screening method; format: functional
786-0 = test: Growth inhibition of human 786-0 cells by NCI anti-cancer screening method; format: functional
A498 = test: Growth inhibition of human A498 cells by NCI anti-cancer screening method; format: functional
TK-10 = test: Growth inhibition of human TK10 cells by NCI anti-cancer screening method; format: functional
UO-31 = test: Growth inhibition of human UO31 cells by NCI anti-cancer screening method; format: functional
MCF7 = test: Growth inhibition of human MCF7 cells by NCI anti-cancer screening method; format: functional
MDA-MB-231 = test: Growth inhibition of human MDA-MB-231 cells by NCI anti-cancer screening method; format: functional
NCI [2] = test: Growth inhibition of human Hs 578T cells by NCI anti-cancer screening method; format: functional
MDA-MB-468 = test: Growth inhibition of human MDA-MB-468 cells by NCI anti-cancer screening method; format: functional
PC-3 = test: Growth inhibition of human PC3 cells by NCI anti-cancer screening method; format: functional
DU-145 = test: Growth inhibition of human DU145 cells by NCI anti-cancer screening method; format: functional
SK-MEL-5 = test: Growth inhibition of human SK-MEL-5 cells by NCI anti-cancer screening method; format: functional
UACC-257 = test: Growth inhibition of human UACC257 cells by NCI anti-cancer screening method; format: functional
UACC-62 = test: Growth inhibition of human UACC62 cells by NCI anti-cancer screening method; format: functional
A-375 [3] = test: Cytotoxicity against human A375 cells assessed as cell viability after 24 hrs by MTT assay; format: functional
Outline: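 A375 cells seeded at 10,000/well, incubated overnight, then treated for 24 h. MTT added at 10% of culture volume for 2 h at 37 °C. Formazan dissolved in 20% SDS/50% DMF overnight at 37 °C; absorbance read at 570 nm against a medium blank. Viability expressed as percent of untreated cells.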

A-375 [4] = test: Increase in p27 protein expression in human A375 cells at 4 uM after 24 hrs by Western blot; format: functional, cell-based
Outline: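 A375 cells (DMEM, 10% FCS, 37 °C, 5% CO2) were treated at 4 µM for 24 h. Lysates were loaded at 30 µg protein/lane on 12% SDS-PAGE and transferred to PVDF. Membranes were blocked 2 h in TBST, incubated with primary antibody overnight at 4 °C (p53 1:100, p27 1:500, NF-κB p65 1:500), then HRP secondary 1 h, with chemiluminescent detection. β-actin was the loading control; untreated and DMSO controls were run.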

A-375 [5] = test: Increase in cytochrome C release in human A375 cells at 4 uM after 24 hrs by Western blot; format: functional, cell-based
Outline: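 Western blot of A375 cell lysates after 24 h exposure at 4 µM, with 30 µg protein/lane on 12% SDS-PAGE and transfer to PVDF. Probed overnight at 4 °C with anti-cytochrome c (1:500), then HRP secondary and chemiluminescence. β-actin was the loading control; untreated and DMSO-only cells served as controls.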

A-375 [6] = test: Increase in active caspase-3 protein level in human A375 cells at 4 uM after 24 hrs by Western blot; format: functional, cell-based
Outline: (§1)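 A375 cells were exposed 24 h at 4 µM. Lysates (30 µg/lane) were run on 12% SDS-PAGE and transferred to PVDF, then probed overnight at 4 °C with anti-cleaved caspase-3 (1:200, detects 21 kDa) or anti-PARP (1:2000, detects 113 and 85 kDa). HRP secondary and chemiluminescence were used. β-tubulin was the loading control; untreated and DMSO controls were included.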

A-375 [7] = test: Increase in active PARP cleavage product (85kDa) level in human A375 cells at 4 uM after 24 hrs by Western blot; format: functional, cell-based; outline: as §1

COc1cc2c(cc1OCCCCCOc1ccc(-n3c(C)nc4ccccc4c3=O)cc1)N=C[C@@H]1CCCN1C2=O
GI50 (HOP-92): 350 nM | GI50 (A549): 230 nM | GI50 (SR): 110 nM | GI50 (NCI [1]): 190 nM | GI50 (K562): 60 nM | GI50 (HL-60): 180 nM | GI50 (NCI-H322M): 260 nM | GI50 (NCI-H522): 120 nM | GI50 (HCC 2998): 260 nM | GI50 (HCT-116): 150 nM | GI50 (HCT-15): 1090 nM | GI50 (KM12): 170 nM | GI50 (SF-268): 260 nM | GI50 (SF-539): 220 nM | GI50 (SNB-75): 380 nM | GI50 (U-251): 160 nM | GI50 (LOX IMVI): 150 nM | GI50 (IGROV-1): 180 nM | GI50 (OVCAR-3): 200 nM | GI50 (OVCAR-4): 370 nM | GI50 (OVCAR-5): 330 nM | GI50 (SK-OV-3): 430 nM | GI50 (786-0): 170 nM | GI50 (A498): 160 nM | GI50 (TK-10): 310 nM | GI50 (UO-31): 360 nM | GI50 (MCF7): 170 nM | GI50 (MDA-MB-231): 170 nM | GI50 (NCI [2]): 160 nM | GI50 (MDA-MB-468): 160 nM | GI50 (PC-3): 290 nM | GI50 (DU-145): 260 nM | GI50 (SK-MEL-5): 160 nM | GI50 (UACC-257): 390 nM | GI50 (UACC-62): 160 nM | Activity (A-375 [3]): 49.01% | Activity (A-375 [4]): Active | Activity (A-375 [5]): Active | Activity (A-375 [6]): Active | Activity (A-375 [7]): Active
